According to article PMC8906121 (Current Research in Parasitology & Vector-borne Diseases, 2021):
Several values for one entry are separate records, joined by “and”; a condition that tells them apart may be missing. Equal values may be shown once.

Legend:
[1] = system: Anopheles funestus FANG (susceptible); test: Glazed tile contact bioassay, strain FANG; assay type: in vivo; conditions: for LC50: female adults, contact exposure 30 min; for LC50 / LC50 (solo contact toxicity of synergist): mortality 24 h; for LC50 (solo contact toxicity of synergist): synergist alone, 30 min exposure
Outline: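 Adults aged 3–5 days, chilled to anaesthetize, recovered 1 h, then held 30 min on acetone-treated glazed tiles in two replicates of 10. Kept overnight on 10% dextrose; mortality scored at 24 h. Acetone-only control; Abbott correction for 5–20% control mortality, above 20% invalid. At least five repeats; probit LC50 with 95% CI. Synergist solo toxicity was tested the same way at 250–10,000 ppm.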

[2] = biological target: para-type voltage-gated sodium channels of Musca domestica (Musca domestica, UniProt Q25439); test: Fluorescence-based membrane potential cation influx assay; assay type: cell-based; conditions: for EC50: EC50, HEK293-VGSC cells, membrane potential fluorescence
[3] = system: Anopheles funestus FUMOZ-R (resistant); test: Glazed tile contact bioassay, strain FUMOZ-R; assay type: in vivo; conditions: for LC50: female adults, contact exposure 30 min; for LC50 / LC50 (solo contact toxicity of synergist): mortality 24 h; for LC50 (solo contact toxicity of synergist): synergist alone, 30 min exposure
[4] = system: cytochrome P450s of microsomal preparations of Anopheles funestus strain FUMOZ-R; test: Michaelis-Menten kinetics of BOMFC O-debenzylation, FUMOZ-R microsomes; assay type: biochemical; conditions: read-out: apparent Km
Outline: (§1)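 Microsomes from 30–50 adults, homogenized in pH 7.6 phosphate buffer with sucrose, DTT and EDTA, then spun 5,000× g, 15,000× g and 100,000× g at 4 °C. 4 μg protein incubated 1 h at 20 ± 1 °C with eleven BOMFC levels (200–0.195 μM) and 1 mM NADPH, in 0.01% zwittergent with 0.05% BSA. Stopped with pH 10 red-ox mix; hydroxycoumarin fluorescence read; quadruplicates; Michaelis-Menten fit.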

[5] = system: cytochrome P450s of microsomal preparations of Anopheles funestus strain FANG; test: Michaelis-Menten kinetics of BOMFC O-debenzylation, FANG microsomes; assay type: biochemical; conditions: read-out: apparent Km
Outline: as §1

Drosophila wildtype VGSC = Drosophila wildtype VGSC expressed in Xenopus oocytes; ref Vais et al., 2003; cited from earlier work

Chain of para-type voltage-gated sodium channels of Musca domestica (Q25439 1-2105): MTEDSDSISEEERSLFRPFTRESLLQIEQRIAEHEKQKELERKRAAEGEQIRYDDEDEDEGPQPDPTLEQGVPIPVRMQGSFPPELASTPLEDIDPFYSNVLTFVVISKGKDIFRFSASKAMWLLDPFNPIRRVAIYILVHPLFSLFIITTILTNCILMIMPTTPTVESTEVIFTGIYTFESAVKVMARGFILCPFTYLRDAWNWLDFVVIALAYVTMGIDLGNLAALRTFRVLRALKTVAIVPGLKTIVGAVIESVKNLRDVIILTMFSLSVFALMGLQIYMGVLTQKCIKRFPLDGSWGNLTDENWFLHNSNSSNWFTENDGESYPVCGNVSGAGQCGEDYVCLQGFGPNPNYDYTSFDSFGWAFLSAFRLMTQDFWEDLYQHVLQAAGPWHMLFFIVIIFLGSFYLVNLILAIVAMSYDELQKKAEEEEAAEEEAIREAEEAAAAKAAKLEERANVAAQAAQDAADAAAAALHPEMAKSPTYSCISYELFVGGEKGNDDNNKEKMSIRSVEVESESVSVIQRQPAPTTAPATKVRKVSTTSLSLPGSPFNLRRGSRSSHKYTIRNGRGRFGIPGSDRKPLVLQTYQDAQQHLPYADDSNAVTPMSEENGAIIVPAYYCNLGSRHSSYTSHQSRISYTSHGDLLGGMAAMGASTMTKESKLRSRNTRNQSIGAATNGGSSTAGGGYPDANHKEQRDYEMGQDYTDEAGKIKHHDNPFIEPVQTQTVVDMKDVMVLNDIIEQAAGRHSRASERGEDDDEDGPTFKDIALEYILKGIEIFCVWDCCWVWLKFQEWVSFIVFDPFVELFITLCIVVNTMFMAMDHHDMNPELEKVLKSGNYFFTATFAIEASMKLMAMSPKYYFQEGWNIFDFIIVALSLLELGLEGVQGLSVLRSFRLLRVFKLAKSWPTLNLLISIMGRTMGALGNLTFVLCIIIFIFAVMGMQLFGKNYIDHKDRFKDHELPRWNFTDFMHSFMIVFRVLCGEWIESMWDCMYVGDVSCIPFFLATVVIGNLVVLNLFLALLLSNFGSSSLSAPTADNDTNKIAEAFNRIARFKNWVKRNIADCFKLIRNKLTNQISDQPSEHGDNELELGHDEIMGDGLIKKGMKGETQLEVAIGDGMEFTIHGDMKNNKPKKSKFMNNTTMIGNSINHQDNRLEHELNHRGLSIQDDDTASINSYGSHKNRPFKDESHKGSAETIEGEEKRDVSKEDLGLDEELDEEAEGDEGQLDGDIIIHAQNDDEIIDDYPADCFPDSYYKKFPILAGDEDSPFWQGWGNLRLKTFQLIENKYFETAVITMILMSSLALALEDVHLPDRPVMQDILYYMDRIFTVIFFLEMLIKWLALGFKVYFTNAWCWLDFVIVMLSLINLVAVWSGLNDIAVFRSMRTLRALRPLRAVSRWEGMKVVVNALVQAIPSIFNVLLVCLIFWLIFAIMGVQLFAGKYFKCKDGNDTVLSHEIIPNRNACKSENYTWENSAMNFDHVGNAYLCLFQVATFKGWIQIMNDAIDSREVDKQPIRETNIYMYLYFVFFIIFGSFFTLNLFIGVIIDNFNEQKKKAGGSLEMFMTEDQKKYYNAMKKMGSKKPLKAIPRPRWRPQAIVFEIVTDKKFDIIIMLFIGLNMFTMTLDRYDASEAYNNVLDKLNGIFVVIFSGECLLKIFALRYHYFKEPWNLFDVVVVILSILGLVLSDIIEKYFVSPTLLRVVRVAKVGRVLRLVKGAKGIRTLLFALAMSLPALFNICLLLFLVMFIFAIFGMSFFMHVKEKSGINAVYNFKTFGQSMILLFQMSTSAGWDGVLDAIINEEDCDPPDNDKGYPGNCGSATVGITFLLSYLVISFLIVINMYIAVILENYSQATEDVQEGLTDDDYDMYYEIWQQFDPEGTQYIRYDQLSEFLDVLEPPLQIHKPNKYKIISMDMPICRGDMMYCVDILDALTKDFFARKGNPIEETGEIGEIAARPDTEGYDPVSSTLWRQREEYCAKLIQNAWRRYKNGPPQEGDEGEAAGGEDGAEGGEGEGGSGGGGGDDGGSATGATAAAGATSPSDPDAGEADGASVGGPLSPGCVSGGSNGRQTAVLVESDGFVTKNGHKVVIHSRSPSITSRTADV

## CC1(C)C(C=C(Cl)Cl)C1C(=O)OCc1cccc(Oc2ccccc2)c1 (stereo not drawn) [Permethrin, permethrin]
[1]
  LC50: 0.543 mg/m^2
[2]
  EC50: 721 nM
[3]; FUMOZ-R resistance ratio compared with deltamethrin
  RR fold lower than for deltamethrin: ~30 fold
[3]; LC50 FUMOZ-R divided by LC50 FANG
  Resistance ratio (RR): 7.76
[3]
  LC50: 4.21 mg/m^2

## O=c1cc(C(F)(F)F)c2ccc(OCOCc3ccccc3)cc2o1 [BOMFC, 7-benzyloxymethoxy-4-trifluoromethylcoumarin]
[4]
  Km: 4.41 µM
[5]
  Km: 5.76 µM

## Nn1nnc2ccccc21 [1-ABT, 1-aminobenzotriazole]
[1]; Anopheles funestus
  mortality at 750 mg/m2: < 10%
[3]; Anopheles funestus
  mortality at 750 mg/m2: < 10%

## CC1(C)C(C=C(Cl)Cl)C1C(=O)OC(C#N)c1cccc(Oc2ccccc2)c1 (stereo not drawn) [Cypermethrin]
[1]
  LC50: 0.0968 mg/m^2
[2]
  EC50: 38.9 nM
[3]
  LC50: 7.54 mg/m^2

## CC1(C)[C@H](C=C(Cl)Cl)[C@H]1C(=O)OCc1c(F)c(F)cc(F)c1F [Transfluthrin, 2,3,5,6-tetrafluorobenzyl(1R,3S)-3-(2,2-dichlorovinyl)-2,2-dimethylcyclo-propanecarboxylate]
[1]
  LC50: 0.023 mg/m^2
[1]; glazed tile bioassays against strain FANG
  fold more active than permethrin: ≤ 25 fold
[2]; compared with deltamethrin
  fold less active on VGSC than deltamethrin: more than 100 fold
[3]
  LC50: 0.0576 mg/m^2

## CCCOC/C(=N\c1ccc(Cl)cc1C(F)(F)F)n1ccnc1 [Triflumizole, triflumizole]
[1]
  LC50 (solo contact toxicity of synergist): 136 mg/m^2
[3]
  LC50 (solo contact toxicity of synergist): 392 mg/m^2

## CC1(C)[C@H](C(=O)O[C@H](C#N)c2cccc(Oc3ccccc3)c2)[C@@H]1C=C(Br)Br [Deltamethrin, deltamethrin]
[1]
  LC50: 0.0206 mg/m^2
Drosophila wildtype VGSC
  Kd: 4.7 nM
[2]
  EC50: 5.29 nM and 5.3 nM
[3]
  LC50: 4.61 mg/m^2

## CCCCOCCOCCOCc1cc2c(cc1CCC)OCO2 [PBO, piperonyl butoxide]
[1]
  LC50 (solo contact toxicity of synergist): 325 mg/m^2
[3]
  LC50 (solo contact toxicity of synergist): > 1,000 mg/m^2
